Laboratory results from ChEMBL document CHEMBL3865784 (Eur J Med Chem, 2016).

Columns and labels:
[1] = Cytotoxicity against human OVCAR8 cells overexpressing NQO1 assessed as reduction in cell viability after 72 hrs by MTT assay; format: functional, cell-based; conditions: OVCAR-8, 72 h
Procedure, shortened: (§1)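 Cancer lines from NCI, grown in RPMI 1640 with 10% FBS, 2 mM L-glutamine, penicillin/streptomycin, 37 °C, 5% CO2; seeded 0.1 × 10^6 cells/well (HL-60) or 0.7 × 10^5 cells/well (solid tumours). Compounds in DMSO, final 0.1% v/v; DMSO vehicle as negative control.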

[2] = Cytotoxicity against human MDA-MB-435 cells overexpressing NQO1 assessed as reduction in cell viability after 72 hrs by MTT assay; format: functional, cell-based; conditions: MDA-MB-435, 72 h; procedure, shortened: as §1
[3] = Cytotoxicity against NQO1-deficient mouse L929 cells assessed as reduction in cell viability after 72 hrs by MTT assay; format: toxicity, cell-based; conditions: mouse, NQO1-deficient L929 cells
[4] = Cytotoxicity against human HCT116 cells expressing NQO1 assessed as reduction in cell viability after 72 hrs by MTT assay; format: functional, cell-based; conditions: HCT-116, 72 h; procedure, shortened: as §1
[5] = Cytotoxicity against NQO1-deficient chinese hamster V79 cells assessed as reduction in cell viability after 72 hrs by MTT assay; format: toxicity, cell-based, Cricetulus griseus; conditions: Chinese hamster, NQO1-deficient V79 cells
[6] = Cytotoxicity against NQO1-deficient human PBMC assessed as reduction in cell viability after 72 hrs by MTT assay; format: toxicity, cell-based; conditions: human

Compound: COc1cccc2c1C(=O)c1c(O)c3c(c(O)c1C2=O)C[C@@](O)(C(=O)CO)C[C@@H]3O[C@H]1C[C@H](N)[C@H](O)[C@H](C)O1 [DOXORUBICIN]
- IC50 [1]: 410 nM
- IC50 [2]: 960 nM
- IC50 at 72 h [3]: 230 nM
- IC50 [4]: 150 nM
- IC50 at 72 h [5]: 280 nM
- IC50 at 72 h [6]: 550 nM
